ChEMBL document CHEMBL1125757, “Design of potent protein kinase inhibitors using the bisubstrate approach” (J Med Chem, 1991)
Where a SMILES comes first, the peptide text is derived from it. The star is where a group is joined. X1 = CN(C)c1ccc(S(=O)(=O)*)c2ccccc12

Assays:
Format in all cases: protein assay
[1] = molecular target: T1, cAMP-dependent protein kinase (PKA) (Homo sapiens, UniProt P22694+P17612+P22612); experiment: Inhibition of cAMP-dependent protein kinase (PKA).
How it was run: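 Protein kinase A (1 μg) with histone IIA 60 μg/mL, MgCl2 5 mM and [γ-³²P]ATP 10 μM (2000-4000 cpm/pmol) in Tris/HCl pH 7.0, inhibitor at various concentrations. 30 °C for 7 min, stopped with 12% TCA plus BSA carrier, reprecipitated, histone ³²P counted by scintillation.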

[2] = molecular target: Protein kinase C (PKC); experiment: Inhibition of protein kinase C (PKC)
How it was run: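 Reaction mix: protein kinase C (0.5 μg), histone IIIS 60 μg/mL, MgCl2 5 mM, CaCl2 0.5 mM, phosphatidylserine 50 μg/mL, diolein 5 μg/mL, [γ-³²P]ATP 10 μM, Tris/HCl pH 7.5, inhibitor at various concentrations. 30 °C for 7 min, stopped with TCA/BSA, precipitated twice, scintillation counting.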

[3] = molecular target: Protein kinase C (PKC); experiment: Displacement of ATP from protein kinase C (PKC)
How it was run: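 ATP-competition kinetics: Lineweaver-Burk plots at several inhibitor concentrations, with Ki taken from a secondary plot of apparent Km versus inhibitor concentration. Radiometric [γ-³²P]ATP assay in Tris/HCl pH 7.5 with MgCl2 5 mM, CaCl2 0.5 mM, phosphatidylserine 50 μg/mL, diolein 5 μg/mL and protein kinase C 0.5 μg. Run in triplicate.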

[4] = molecular target: T1, cAMP-dependent protein kinase (PKA); experiment: Displacement of ATP from protein kinase A (PKA)
How it was run: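 ATP-competition kinetics: Lineweaver-Burk plots at several inhibitor concentrations, with Ki taken from a secondary plot of apparent Km versus inhibitor concentration. Radiometric [γ-³²P]ATP phosphorylation assay in Tris/HCl pH 7.0 with MgCl2 5 mM and protein kinase A 1 μg, 30 °C, stopped with trichloroacetic acid. Run in triplicate.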

Row | SMILES | IC50 [1] [µM] | IC50 [2] [µM] | Ki [3] [µM] | Ki [4] [µM]
1 | NCCNS(=O)(=O)c1cccc2cnccc12 | 2 | 7 |  | 
2 | CC1CNCCN1S(=O)(=O)c1cccc2cnccc12.Cl.Cl (centres undefined) |  | 6 | 6 | 
3 | N=C(N)NCCC[C@H](NC(=O)[C@H](CCCNC(=N)N)NC(=O)[C@H](CCCNC(=N)N)NC(=O)[C@H](CCCNC(=N)N)NC(=O)[C@H](CCCNC(=N)N)NC(=O)[C@H](CCCNC(=N)N)NC(=O)[C@H](CO)NC(=O)CCNCCNS(=O)(=O)c1cccc2cnccc12)C(=O)O | 0.003 | 0.3 | 0.1 | 0.004
4 | COC(=O)CCNCCNS(=O)(=O)c1cccc2cnccc12 | 2 | 20 |  | 
5 | O=S(=O)(c1cccc2cnccc12)N1CCNCC1 | 6 | 12 |  | 
6 | C[C@H](NC(=O)[C@H](C)NS(=O)(=O)c1ccc(N(C)C)c2ccccc12)C(=O)N[C@@H](C)C(=O)N[C@@H](CCCN=C(N)N)C(=O)N[C@@H](CCCN=C(N)N)C(=O)N[C@@H](CCCN=C(N)N)C(=O)N[C@@H](CCCN=C(N)N)C(=O)O (X1-AAARRRR-OH) | > 75 | > 75 |  | 
